The source of these data is ChEMBL document CHEMBL1148778, “Synthesis and characterization of nonsteroidal glucocorticoid receptor modulators for multiple myeloma” (J Med Chem, 2007).

One assay has as its target T1, Glucocorticoid receptor (Homo sapiens, UniProt P04150).
T1 sequence (P04150 whole entry): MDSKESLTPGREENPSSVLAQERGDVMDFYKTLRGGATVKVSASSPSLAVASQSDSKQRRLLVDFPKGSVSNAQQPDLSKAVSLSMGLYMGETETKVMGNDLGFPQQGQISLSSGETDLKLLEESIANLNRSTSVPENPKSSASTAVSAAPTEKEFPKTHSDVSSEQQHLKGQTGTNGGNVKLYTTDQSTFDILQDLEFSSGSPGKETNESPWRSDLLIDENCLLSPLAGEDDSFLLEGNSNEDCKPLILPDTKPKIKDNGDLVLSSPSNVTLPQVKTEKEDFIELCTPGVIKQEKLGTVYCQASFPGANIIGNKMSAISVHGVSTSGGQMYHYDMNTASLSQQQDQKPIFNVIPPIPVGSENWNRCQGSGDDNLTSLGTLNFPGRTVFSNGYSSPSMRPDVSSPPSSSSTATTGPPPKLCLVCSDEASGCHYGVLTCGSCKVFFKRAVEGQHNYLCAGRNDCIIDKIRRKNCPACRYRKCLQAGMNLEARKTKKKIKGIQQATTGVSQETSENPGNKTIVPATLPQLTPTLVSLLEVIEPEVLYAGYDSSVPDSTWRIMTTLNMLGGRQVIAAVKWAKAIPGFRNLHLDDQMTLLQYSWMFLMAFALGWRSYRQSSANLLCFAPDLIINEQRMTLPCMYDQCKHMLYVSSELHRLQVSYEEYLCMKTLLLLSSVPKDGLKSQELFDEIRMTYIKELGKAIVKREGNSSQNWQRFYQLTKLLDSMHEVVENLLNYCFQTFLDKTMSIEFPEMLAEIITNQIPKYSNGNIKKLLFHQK
Nature of the assay: Agonist activity at human GR expressed in CV1 cells by GRE activation assay. The class given is functional, cell-based, CV-1.

Assay [1] deals with T2, Mineralocorticoid receptor (Homo sapiens) (UniProt P08235).
T2 sequence (whole entry): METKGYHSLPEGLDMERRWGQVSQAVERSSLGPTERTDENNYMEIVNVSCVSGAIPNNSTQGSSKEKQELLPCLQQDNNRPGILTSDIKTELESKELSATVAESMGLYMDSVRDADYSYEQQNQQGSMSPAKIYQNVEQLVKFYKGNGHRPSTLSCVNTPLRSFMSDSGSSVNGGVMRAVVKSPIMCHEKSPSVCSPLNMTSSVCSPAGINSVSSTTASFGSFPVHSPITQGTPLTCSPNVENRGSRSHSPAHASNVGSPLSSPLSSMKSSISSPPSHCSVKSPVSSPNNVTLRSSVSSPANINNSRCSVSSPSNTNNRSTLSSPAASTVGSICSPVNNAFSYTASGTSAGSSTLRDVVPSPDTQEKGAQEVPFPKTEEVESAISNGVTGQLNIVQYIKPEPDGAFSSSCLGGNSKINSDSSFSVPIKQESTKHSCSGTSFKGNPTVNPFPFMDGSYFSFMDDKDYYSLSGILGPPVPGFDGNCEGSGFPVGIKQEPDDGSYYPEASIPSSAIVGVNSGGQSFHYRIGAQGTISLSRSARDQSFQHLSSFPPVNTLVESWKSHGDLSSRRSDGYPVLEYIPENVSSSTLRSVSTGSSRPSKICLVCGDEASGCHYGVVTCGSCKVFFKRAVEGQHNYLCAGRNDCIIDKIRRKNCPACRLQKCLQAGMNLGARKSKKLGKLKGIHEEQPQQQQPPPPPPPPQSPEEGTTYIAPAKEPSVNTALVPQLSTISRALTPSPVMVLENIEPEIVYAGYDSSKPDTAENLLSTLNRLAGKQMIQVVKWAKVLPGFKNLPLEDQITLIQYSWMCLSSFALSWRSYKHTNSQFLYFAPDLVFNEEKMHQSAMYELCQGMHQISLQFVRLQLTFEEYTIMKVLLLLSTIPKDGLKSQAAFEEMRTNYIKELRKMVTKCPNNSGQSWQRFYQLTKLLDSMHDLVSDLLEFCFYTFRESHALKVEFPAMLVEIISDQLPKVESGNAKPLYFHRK
Nature of the assay: Antagonist activity at mineralocorticoid receptor by MR activation assay. Also on record: scale not given: the % may be the effect or the level left. The class given is functional.

Assay [2] addresses T2, Mineralocorticoid receptor (Homo sapiens). Nature of the assay: Agonist activity at mineralocorticoid receptor by MR activation assay. Format: functional.
Assay [3] has as its target T3, Mineralocorticoid receptor (Homo sapiens, UniProt P08235).
T3 sequence (P08235 whole entry): T2 sequence (whole entry)
Nature of the assay: Binding affinity to MR. The method in brief:
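Competitive binding assays on PR and MR. Values are means of at least three separate experiments, each with triplicate determinations, ± SEM. A value without SEM comes from a single determination.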

For assay [4], the system named is RPMI-8226. Nature of the assay: Inhibition of tumor growth in human RPMI8226 cells xenografted nude mouse at 10 mg/kg, po after 4 weeks relative to Dexamethasone. The class given is functional.
The test system of assay [5] is RPMI-8226. Nature of the assay: Inhibition of tumor growth in human RPMI8226 cells xenografted nude mouse at 30 mg/kg, po after 4 weeks relative to Dexamethasone. The class given is functional.
Assay [6] has as its system RPMI-8226. Nature of the assay: Inhibition of tumor growth in human RPMI8226 cells xenografted nude mouse at 100 mg/kg, po after 4 weeks relative to Dexamethasone. The class given is functional. (In general: In xenograft studies the graft and the host belong to different species.)
Assay [7] concerns RPMI-8226. Nature of the assay: Inhibition of tumor growth in human RPMI8226 cells xenografted nude mouse at 3 mg/kg, po after 4 weeks relative to Dexamethasone. The class given is functional.

For the molecule `COCc1ccsc1/C=C1\Oc2ccc(O)c(OC)c2-c2ccc3c(c21)C(C)=CC(C)(C)N3`, at Glucocorticoid receptor, the EC50 came out at 0.2 nM. For the same molecule, the Activity in assay [1] was determined as 55%; in assay [2], 25%. In assay [3], this molecule showed a Ki of 10 nM.
At Glucocorticoid receptor, `CO/N=C(\C)c1ccsc1/C=C1\Oc2ccc(O)c(OC)c2-c2ccc3c(c21)C(C)=CC(C)(C)N3` had an EC50 of 0.1 nM. In assay [3], affinity was put at a Ki of 48 nM. In addition, the Efficacy with RPMI-8226 [4] stood at 78%; in the assay with RPMI-8226 [5], 82%; with RPMI-8226 [6], 95%.
Molecule `COc1c(O)ccc2c1-c1ccc3c(c1/C(=C/c1sccc1CO)O2)C(C)=CC(C)(C)N3` came in with an EC50 at Glucocorticoid receptor of 0.2 nM. In assay [3], this molecule registered a Ki of 980 nM. Also, the Efficacy was determined as 29% in the assay on RPMI-8226 [7], 80% with RPMI-8226 [5] and 97% with RPMI-8226 [6].

In general, EC50 refers to the concentration needed to bring the measured effect to its halfway point. As a reminder, the Ki is the equilibrium dissociation constant of an inhibitor or competing ligand from its target.
